This is an account of results in publication PMC9303630 (Journal of Clinical Pharmacology, 2021).

Entries after “also recorded” stand apart in the source; their conditions may differ. Marks after values point to notes of the source that are not given here.

The nature of data set [1]: Phase 1 open-label single-dose hepatic impairment PK study of ipatasertib. The class given is in vivo, human. As to conditions: for tlast: 100 mg ipatasertib single oral, median (min-max); for AUC0‐∞, Test/Reference geometric mean ratio / Cmax, Test/Reference geometric mean ratio: (90%CI) where printed. In outline: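 Open-label, parallel-group design: subjects with mild, moderate or severe hepatic impairment (Child-Pugh or NCI-ODWG) vs matched normal-function controls. Single oral 100 mg dose with 240 mL water after ≥8 h fast, then fasting ≥4 h. Plasma was sampled predose to day 15 for parent and M1, assayed with stable-labeled internal standards. Log-transformed AUC0‐∞ and Cmax were compared test vs reference with back-transformed geometric mean ratios and 90% CIs.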

Data set [2] is described as follows: Safety and tolerability in the hepatic impairment study. The class given is in vivo, human.
For data set [3] the following is noted: cited from earlier work.
The conditions of data set [4]: radiolabeled ipatasertib; ref data on file; cited from earlier work.
The conditions of data set [5]: 100-mg dose of ipatasertib coadministered with itraconazole; cited from earlier work.
The conditions of data set [6]: not assessed in this study; cited from earlier work.
For data set [7] the following is noted: once daily; combination setting; patients with solid tumors; cited from earlier work.
The subject of the next data set is P‐glycoprotein (P‐gp). As to conditions: cited from earlier work.
In another data set the test system is CYP3A4. Particulars: cited from earlier work.
The conditions of data set [8]: cited from earlier work. The source holds these as a separate data set.
Where [9] appears, read: Mild vs normal, Child-Pugh, listed as ipatasertib.
The mark [10] stands for this setting: Mild vs normal, NCI-ODWG, listed as ipatasertib.
The mark [11] stands for this setting: Moderate vs normal, Child-Pugh, listed as ipatasertib.
Where [12] appears, read: Moderate vs normal, NCI-ODWG, listed as ipatasertib.
Setting [13] is: Severe vs normal, Child-Pugh, listed as ipatasertib.
[14] abbreviates: Severe vs normal, NCI-ODWG, listed as ipatasertib.
The mark [15] stands for this setting: moderate or severe hepatic impairment, either method of classification.

Take `CC(C)NC[C@@H](C(=O)N1CCN(c2ncnc3c2[C@H](C)C[C@H]3O)CC1)c1ccc(Cl)cc1` [Ipatasertib]: the tlast in [1] (Child-Pugh, Healthy (N = 13)) was 120.0 (72.0‐120.4) h; in [1] (Child-Pugh, Mild (N = 8)), 120.0 (48.0‐168.0) h; in [1] (Child-Pugh, Moderate (N = 8)), 216.0 (146.5‐334.5) ^b h; in data set [1] (Child-Pugh, Severe (N = 7)), 192.2 (167.7‐336.0) ^c h; in [1] (NCI-ODWG, Healthy (N = 21)) it was 120.0 (48.0‐240.0) h; in data set [1] (NCI-ODWG, Mild (N = 5)), 144.1 (96.0‐168.0)^c h. The tlast in data set [1] (NCI-ODWG, Moderate (N = 5)) is given as 240.8 (168.0‐334.5)^c h; in [1] (NCI-ODWG, Severe (N = 5)), 216.4 (167.7‐336.0) h. The “systemic exposure compared to normal hepatic function” value in [1] (Child-Pugh mild hepatic impairment) was “comparable; also recorded: no appreciable difference”. In addition, the “apparent plasma clearance lower than normal hepatic function” value in data set [1] (Child-Pugh moderate) is reported as “≈ 2.5 fold”; in data set [1] (Child-Pugh severe), “≈ 2.9 fold”. Further, the “apparent volume of distribution lower than normal hepatic function” value in [1] (Child-Pugh moderate) was approximately 1.6 fold; in data set [1] (Child-Pugh severe), approximately 2.1 fold. Further, the “mean elimination t1/2 longer than normal hepatic function” value is listed as “≈ 1.7 fold” in [1] (Child-Pugh moderate) and approximately 1.5 fold in [1] (Child-Pugh severe). Also, the “increase in systemic exposure (AUC0‐∞) compared to normal hepatic function” value in data set [1] (Child-Pugh moderate hepatic impairment) is listed as “≈ 2 fold”; in [1] (Child-Pugh severe hepatic impairment) it was approximately 3 fold. Further, the “AUC0‐∞, Test/Reference geometric mean ratio” value is reported as 89.5% in data set [1] (Mild vs normal, Child-Pugh); 89.5 (65.1‐123.2) % in data set [1] (setting [9]); 153.6% in data set [1] (Mild vs normal, NCI-ODWG); 153.6 (87.7‐269.2) % in data set [1] (setting [10]); 261.5% in data set [1] (Moderate vs normal, Child-Pugh); 261.5 (191.2‐357.5) % in data set [1] (setting [11]). Moreover, the “AUC0‐∞, Test/Reference geometric mean ratio” value is given as 339.1% in data set [1] (Moderate vs normal, NCI-ODWG); 339.1 (241.7‐475.6) % in data set [1] (setting [12]); 298.1% in data set [1] (Severe vs normal, Child-Pugh); 298.1 (228.4‐389.0) % in [1] (setting [13]); 267.0% in [1] (Severe vs normal, NCI-ODWG); 267.0 (195.6‐364.3) % in data set [1] (setting [14]). In addition, the “Cmax, Test/Reference geometric mean ratio” value in [1] (Mild vs normal, Child-Pugh) was 98.6%; in data set [1] (setting [9]) it was 98.6 (52.8‐184.0) %; in data set [1] (Mild vs normal, NCI-ODWG), 101.1%; in [1] (setting [10]) it was 101.1 (35.9‐284.8) %; in [1] (Moderate vs normal, Child-Pugh) it was 184.1%; in data set [1] (setting [11]) it was 184.1 (112.2‐302.0) %. Besides, the “Cmax, Test/Reference geometric mean ratio” value in [1] (Moderate vs normal, NCI-ODWG) is reported as 198.1%; in data set [1] (setting [12]), 198.1 (109.5‐358.4) %; in data set [1] (Severe vs normal, Child-Pugh), 163.8%; in data set [1] (setting [13]) it was 163.8 (86.4‐310.3) %; in data set [1] (Severe vs normal, NCI-ODWG), 155.2%; in [1] (setting [14]), 155.2 (70.7‐340.9) %. For the same molecule, the “AUC0‐∞ higher than normal hepatic function” value in [1] (NCI-ODWG mild) was “≈ 1.5 fold”. The “Cmax compared to normal hepatic function” value in [1] (NCI-ODWG mild) was “similar”. The time of peak concentration (Tmax) in data set [1] (human, plasma, po, 100 mg, median tmax, across all the groups, single oral 100-mg dose, Child-Pugh) fell in the range of 30 to 60 min. The “AUC0‐∞ increase compared to normal hepatic function” value in [1] (setting [15]) was approximately 3 fold. Also, the “Cmax increase compared to normal hepatic function” value in data set [1] (setting [15]) is “≈ 2 fold”. Besides, the “total AEs reported” value in data set [2] (all 36 subjects) was 12 AEs. In addition, the “discontinuation due to AEs” value in [2] (in vivo) is on record as “no subjects were discontinued”. Further, the AEs reported in [2] (mild hepatic impairment) is recorded as 3 AEs; in data set [2] (moderate hepatic impairment) it was 3 AEs; in [2] (normal hepatic function) it was 1 AE; in data set [2] (severe hepatic impairment), 5 AEs. For the same molecule, the “subjects with AEs” value in [2] (mild hepatic impairment) was determined as 2 subjects; in data set [2] (moderate hepatic impairment), 3 subjects; in [2] (normal hepatic function), 1 subject; in [2] (severe hepatic impairment), 3 subjects. In data set [2] (one subject with moderate hepatic impairment), the “AE of orthostatic hypotension assessed as severe (grade 3)” value amounted to 1 AE. Besides, the “overall safety and tolerability” value in [2] (single oral dose of 100 mg, normal hepatic function and hepatic impairment) is “generally safe and well tolerated”. Further, the “median half‐life (t1/2)” value in data set [3] (400-mg dose in patients) is “≈ 45 hours”. The dose proportionality entry in [3] (single dose, doses of 100 to 800 mg, dose escalation study) is listed as “close to dose proportionality”. For the same molecule, in data set [4], the “parent drug eliminated in urine” value is “≈ 8%”. The “total administered dose eliminated in urine” value in [4] was “≈ 19%”. Besides, the “increase of ipatasertib exposures with itraconazole” value in data set [5] is recorded as “≈ 5 fold”. Further, the “overall mean percentage unbound in human plasma” value in [6] was 63.6%. In [7], the maximum tolerated dose is 400 mg. The “substrate of P‐glycoprotein (P‐gp)” value in the data set with P‐glycoprotein (P‐gp) is given as “substrate”. In addition, the “substrate of CYP3A4” value in the data set on CYP3A4 is on record as “sensitive substrate”.

Take `O=C(c1ccc(F)c(F)c1Nc1ccc(I)cc1F)N1CC(O)([C@@H]2CCCCN2)C1` [cobimetinib]: in data set [8], the “exposure in subjects with normal and mildly impaired hepatic function” value (from here on “exposure in subjects”) was “comparable exposure”.

Regarding `COc1cc2ncnc(Nc3ccc(F)c(Cl)c3)c2cc1NC(=O)/C=C/CN1CCCCC1` [dacomitinib], in data set [8], the “exposure in subjects” value was “comparable exposure”.

On to `CCN(CC)CCNC(=O)c1c(C)[nH]c(/C=C2\C(=O)Nc3ccc(F)cc32)c1C` [sunitinib], for which the “exposure in subjects” value in data set [8] was “comparable exposure”.

Take `CC1(C)CCC(CN2CCN(c3ccc(C(=O)NS(=O)(=O)c4ccc(NCC5CCOCC5)c([N+](=O)[O-])c4)c(Oc4cnc5[nH]ccc5c4)c3)CC2)=C(c2ccc(Cl)cc2)C1` [venetoclax]: the “exposure in subjects” value in data set [8] is reported as “comparable exposure”.
